Reference: ChEMBL document CHEMBL3739352, “Anticonvulsant activity, crystal structures, and preliminary safety evaluation of N-trans-cinnamoyl derivatives of selected (un)modified aminoalkanols” (Eur J Med Chem, 2016)
Active and inactive are the calls of the source. No cut-off for these calls is given here.

Assays:
Mus musculus [1] = assay: Anticonvulsant activity in albino Carworth Farms No.1 mouse assessed as protection against subcutaneous dosed pentetrazol-induced seizures at 300 mg/kg, ip after 0.5 hrs; type: functional, organism-based
In short: (§1)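 Mouse i.p. screen in Carworth Farms No.1 albino mice at 30, 100 or 300 mg/kg in 0.5% methylcellulose. Testing was at 0.5 and 4 h after injection, by maximal electroshock or by subcutaneous pentetrazol challenge. Scoring was number protected / number used.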

[2] = Hepatotoxicity against human HepG2 cells assessed as cell viability at 25 uM after 24 hrs by MTT assay relative to control; type: toxicity, cell-based; settings: read-out: Activity
In short: (§2)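 HepG2 cells (EMEM, 10% FBS, 37 °C, 5% CO₂) were seeded at 1 × 10⁴ per well and cultured overnight. They were then exposed to increasing compound concentrations for 24 h. MTT reagent was added for 3 h and formazan crystals dissolved before reading. Data are mean ± SD of at least three independent experiments, relative to untreated control.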

Rattus norvegicus [3] = assay: Anticonvulsant activity in Sprague-Dawley rat assessed as protection against maximal electroshock-induced seizures at 30 mg/kg, po after 4 hrs; type: functional, organism-based
In short: (§3)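 Sprague-Dawley rats were given 30 mg/kg p.o. in 0.5% methylcellulose. Maximal electroshock was applied at 0.25, 0.5, 1.0, 2.0 and 4 h after dosing. Results are reported as number of rats protected / number tested.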

Mus musculus [4] = assay: Anticonvulsant activity in albino Carworth Farms No.1 mouse assessed as protection against 6-Hz electroshock-induced seizures at 100 mg/kg, ip after 2 hrs; type: functional, organism-based
In short: (§4)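 Carworth Farms No.1 albino mice were dosed i.p. at 100 mg/kg (0.5% methylcellulose solution or suspension). 6-Hz seizures were induced at 32 mA at 0.25, 0.5, 1.0, 2.0 and 4 h after injection. Results are given as animals protected / animals tested.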

Salmonella typhimurium [5] = assay: Mutagenicity in Salmonella typhimurium TA98 assessed as mutagenic index at 4 ug/plate by Ames test; type: toxicity, organism-based; settings: salmonella enterica subsp. enterica serovar typhimurium
Salmonella typhimurium [6] = assay: Mutagenicity in Salmonella typhimurium TA100 assessed as number of revertants at 1000 ug/plate by Ames test (reference value: 77 +/-4); type: toxicity, organism-based; settings: salmonella enterica subsp. enterica serovar typhimurium
In short: (§5)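 Salmonella TA100 preincubation Ames assay: overnight-type 12 h broth culture at 37 °C, compound in DMSO at final 4–1000 per plate, top agar with trace histidine, glucose minimal agar, 48 h at 37 °C. Revertant colonies per plate were counted, with a DMSO negative control and a sodium azide positive control. Three independent repetitions were run.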

[7] = Hepatotoxicity against human HepG2 cells assessed as cell viability at 10 uM after 24 hrs by MTT assay relative to control; type: toxicity, cell-based; settings: read-out: Activity; in short: as §2
Rattus norvegicus [8] = assay: Anticonvulsant activity in Sprague-Dawley rat assessed as protection against maximal electroshock-induced seizures at 30 mg/kg, po after 0.5 hrs; type: functional, organism-based; in short: as §3
Salmonella typhimurium [9] = assay: Mutagenicity in Salmonella typhimurium TA1535 assessed assessed as mutagenic index at 100 ug/plate by Ames test; type: toxicity, organism-based; settings: salmonella enterica subsp. enterica serovar typhimurium
in vitro [10] = settings: human, HepG2 cells
HepG2 = assay: Cytotoxicity against human HepG2 cells assessed as change in cell morphology after 48 hrs by inverted microscopic analysis; type: cell-based; settings: hepg2, 48 h
In short: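 HepG2 cells in EMEM with 10% FBS and antibiotics were seeded at 5 × 10⁴ cells/cm². After 24 h the medium was replaced with fresh medium with or without compound. After 48 h, cells were imaged under interference modulation contrast at 37 °C, 5% CO₂.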

Mus musculus [11] = assay: Anticonvulsant activity in albino Carworth Farms No.1 mouse assessed as protection against maximal electroshock-induced seizures at 300 mg/kg, ip after 0.5 hrs; type: functional, organism-based; in short: as §1
[12] = Lipophilicity of the compound using 95% methanol in water at 1 mg/ml by RT-TLC analysis; type: physicochemical; settings: buffer
In short: (§6)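 Reversed-phase TLC with a methanol–water mobile phase at the stated methanol content (v/v). Compounds were spotted from 1 mg/mL methanol solutions after 1 h chamber saturation and located under UV light. Rf was measured and RM = log(1/Rf − 1) calculated.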

[13] = Lipophilicity of the compound using 65% methanol in water at 1 mg/ml by RT-TLC analysis; type: physicochemical; settings: buffer; in short: as §6
Salmonella typhimurium [14] = assay: Mutagenicity in Salmonella typhimurium TA1535 assessed as number of revertants at 4 ug/plate by Ames test (reference value: 10 +/- 3); type: toxicity, organism-based; settings: salmonella enterica subsp. enterica serovar typhimurium
[15] = Lipophilicity of the compound using 90% methanol in water at 1 mg/ml by RT-TLC analysis; type: physicochemical; settings: buffer; in short: as §6
Salmonella typhimurium [16] = assay: Mutagenicity in Salmonella typhimurium TA100 assessed as number of revertants at 20 ug/plate by Ames test (reference value: 77 +/-4); type: toxicity, organism-based; settings: salmonella enterica subsp. enterica serovar typhimurium; in short: as §5
Mus musculus [17] = assay: Neurotoxicity in albino Carworth Farms No.1 mouse at 300 mg/kg, ip after 4 hrs by rotarod test; type: toxicity, organism-based; settings: in vivo
In short: (§7)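 Mice (albino Carworth Farms No.1) were dosed i.p. at 30, 100 or 300 mg/kg in 0.5% methylcellulose. They were tested 0.5 and 4 h later on a 1-inch knurled rod rotating at 6 rpm. Neurotoxicity was scored if a mouse could not stay on the rod for at least 1 min in each of three trials. Results are given as animals toxic/animals tested, with deaths noted.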

Salmonella typhimurium [18] = assay: Mutagenicity in Salmonella typhimurium TA1535 assessed as assessed as mutagenic index at 4 ug/plate by Ames test; type: toxicity, organism-based; settings: salmonella enterica subsp. enterica serovar typhimurium
In short: (§8)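 Ames preincubation test. Strain culture was grown 12 h at 37 °C in nutrient broth, then mixed with compound in DMSO (final 4, 20, 100, 500, 1000 per plate) and buffer in top agar with trace histidine. This was plated on glucose minimal agar for 48 h at 37 °C. Mutagenic index = revertants with compound / DMSO control revertants, from three independent repeats.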

Salmonella typhimurium [19] = assay: Mutagenicity in Salmonella typhimurium TA100 assessed as mutagenic index at 4 ug/plate by Ames test; type: toxicity, organism-based; settings: salmonella enterica subsp. enterica serovar typhimurium; in short: as §8
Salmonella typhimurium [20] = assay: Mutagenicity in Salmonella typhimurium TA100 assessed as number of revertants at 500 ug/plate by Ames test (reference value: 77 +/-4); type: toxicity, organism-based; settings: salmonella enterica subsp. enterica serovar typhimurium; in short: as §5
Salmonella typhimurium [21] = assay: Mutagenicity in Salmonella typhimurium TA98 assessed as number of revertants at 1000 ug/plate by Ames test (reference value: 23 +/- 3); type: toxicity, organism-based; settings: salmonella enterica subsp. enterica serovar typhimurium
Salmonella typhimurium [22] = assay: Mutagenicity in Salmonella typhimurium TA100 assessed as mutagenic index at 20 ug/plate by Ames test; type: toxicity, organism-based; settings: salmonella enterica subsp. enterica serovar typhimurium; in short: as §8
Salmonella typhimurium [23] = assay: Mutagenicity in Salmonella typhimurium TA98 assessed as mutagenic index at 20 ug/plate by Ames test; type: toxicity, organism-based; settings: salmonella enterica subsp. enterica serovar typhimurium
in vitro [24] = settings: human, HepG2 cells; remark: listed apart in the source
Salmonella typhimurium [25] = assay: Mutagenicity in Salmonella typhimurium TA1535 assessed as assessed as mutagenic index at 500 ug/plate by Ames test; type: toxicity, organism-based; settings: salmonella enterica subsp. enterica serovar typhimurium
Salmonella typhimurium [26] = assay: Mutagenicity in Salmonella typhimurium TA100 assessed as mutagenic index at 500 ug/plate by Ames test; type: toxicity, organism-based; settings: salmonella enterica subsp. enterica serovar typhimurium; in short: as §8
Mus musculus [27] = assay: Anticonvulsant activity in albino Carworth Farms No.1 mouse assessed as protection against subcutaneous dosed pentetrazol-induced seizures at 30 mg/kg, ip after 0.5 hrs; type: functional, organism-based; in short: as §1
Mus musculus [28] = assay: Anticonvulsant activity in albino Carworth Farms No.1 mouse assessed as protection against 6-Hz electroshock-induced seizures at 100 mg/kg, ip after 4 hrs; type: functional, organism-based; in short: as §4
Mus musculus [29] = assay: Neurotoxicity in albino Carworth Farms No.1 mouse at 100 mg/kg, ip after 4 hrs by rotarod test; type: toxicity, organism-based; settings: in vivo; in short: as §7

Compound	Activity (Mus musculus [1])	Activity_index (Salmonella typhimurium [5])	Activity (Salmonella typhimurium [6])	Activity_index (Salmonella typhimurium [9])	Activity (Mus musculus [11])	Rm [12]	Rm [13]	Activity (Salmonella typhimurium [14])	Rm [15]	Activity (Salmonella typhimurium [16])	Activity_index (Salmonella typhimurium [18])	Activity_index (Salmonella typhimurium [19])	Activity (Salmonella typhimurium [20])	Activity (Salmonella typhimurium [21])	Activity_index (Salmonella typhimurium [22])	Activity_index (Salmonella typhimurium [23])	Activity_index (Salmonella typhimurium [25])	Activity_index (Salmonella typhimurium [26])	Activity (Mus musculus [27])	Activity (Mus musculus [29])	other results
CC(CO)NC(=O)/C=C/c1ccccc1 (racemic)	Active	0.9	67	0.5	Active	-0.69	-0.03	15	-0.6	62	1.5	0.9	65	18	0.8	0.9	0.8	0.8	inactive	Non-toxic	viability at 24 h, 25 µM [2]: 96.6%; Activity (Rattus norvegicus [3]): inactive; Activity (Mus musculus [4]): inactive; viability at 24 h, 10 µM [7]: 97.1%; Activity (Rattus norvegicus [8]): inactive; viability at 24 h, 25 µM (in vitro [10]): 98%; Activity (HepG2): Non-toxic; Activity (Mus musculus [17]): Non-toxic; viability at 24 h, 50 µM (in vitro [24]): 96%; Activity (Mus musculus [28]): inactive
O=C(/C=C/c1ccccc1)N1CCC(O)CC1	Active	1	70	0.9		-0.6	0.18	5	-0.48	68	0.5	0.9	72	20	0.9	0.8	0.8	0.9	inactive	Non-toxic	Activity (Rattus norvegicus [3]): inactive; Activity (Rattus norvegicus [8]): inactive
CC(C)C(CO)NC(=O)/C=C/c1ccccc1 (racemic)	inactive	0.9	80	0.6	Active	-0.63	0.31	5	-0.45	75	0.5	1.1	79	15	1	0.8	0.7	1	inactive	Non-toxic	viability at 24 h, 25 µM [2]: 95.7%; Activity (Rattus norvegicus [3]): inactive; Activity (Mus musculus [4]): inactive; viability at 24 h, 10 µM [7]: 95.2%; Activity (Rattus norvegicus [8]): inactive; viability at 24 h, 25 µM (in vitro [10]): 98%; Activity (HepG2): Non-toxic; Activity (Mus musculus [17]): Non-toxic; viability at 24 h, 50 µM (in vitro [24]): 93%; Activity (Mus musculus [28]): inactive
O=C(/C=C/c1ccccc1)N[C@H]1CCCC[C@@H]1O (racemic)	inactive	1	70	0.6	inactive	-0.52	0.33	5	-0.43	79	0.5	0.9	73	18	1	0.9	0.7	1	inactive	Non-toxic	Activity (Mus musculus [17]): Toxic
CC(O)CNC(=O)/C=C/c1ccccc1 (racemic)	Active	1.1	73	1.2	Active	-0.69	0.02	12	-0.58	70	1.2	0.9	65	24	0.9	1	1.4	0.8	inactive	Non-toxic	viability at 24 h, 25 µM [2]: 92.5%; Activity (Rattus norvegicus [3]): inactive; Activity (Mus musculus [4]): inactive; viability at 24 h, 10 µM [7]: 97.3%; Activity (Rattus norvegicus [8]): inactive; viability at 24 h, 25 µM (in vitro [10]): 99%; Activity (HepG2): Non-toxic; Activity (Mus musculus [17]): Non-toxic; viability at 24 h, 50 µM (in vitro [24]): 98%; Activity (Mus musculus [28]): inactive
CCC(O)CNC(=O)/C=C/c1ccccc1 (racemic)	Active	0.9	72	0.5	Active	-0.66	0.19	9	-0.52	64	0.9	0.8	60	25	0.8	0.9	0.7	0.8	inactive	Non-toxic	viability at 24 h, 25 µM [2]: 91.2%; Activity (Rattus norvegicus [3]): inactive; Activity (Mus musculus [4]): inactive; viability at 24 h, 10 µM [7]: 94.5%; viability at 24 h, 25 µM (in vitro [10]): 97%; Activity (HepG2): Non-toxic; Activity (Mus musculus [17]): Non-toxic; viability at 24 h, 50 µM (in vitro [24]): 92%; Activity (Mus musculus [28]): inactive
CCC(CO)NC(=O)/C=C/c1ccccc1 (racemic)	Active	0.9	64	1.4	Active	-0.66	0.25	11	-0.55	62	1.1	0.9	72	19	0.8	1	1.3	0.9	inactive	Non-toxic	Activity (Mus musculus [17]): Non-toxic
